G6PDH CS – L. mesenteroides G6PDH inhibitors, counter-screen for G6PDH-coupled screening assays, biochemical, Leuconostoc mesenteroides enzyme. inhibition, % at 5 µM. glucose-6-phosphate dehydrogenase [Leuconostoc mesenteroides]. 0.12% of 200,000 active. AID 1020, 2008. Purified L. mesenteroides G6PDH, diaphorase/resazurin coupled fluorescence, 45 min; in the data active means inhibition above about 50%
Diaphorase act – compounds boosting diaphorase resazurin reduction – biochemical, uHTS, resorufin fluorescence, counter-screen for diaphorase-coupled primary assays, primary screen. 0.005% of 190,000 active. AID 1229, 2008. activation factor at 20 µM. Diaphorase/resazurin coupled assay, 16 min; stronger effect = higher value; 1 = vehicle wells, 0 = NADH-free wells;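 active means diaphorase activity raised at least twofold by the compound at 20 µM; inactive means activation factor below 2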
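Measured by – red resorufin fluorescence at 544/590 nm excitation/emission · Test system – Clostridium kluyveri diaphorase, purified enzyme · Incubation – reaction time 16 min, room temperature · Buffer or medium – 50 mM HEPES pH 7.4 with 4.542 mM MgCl2, 0.005% Tween 20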
HKDC1 inhibitor – HKDC1 hexokinase inhibitors, primary screen, biochemical, fluorescence, uHTS; recombinant HKDC1, G6PDH/diaphorase resazurin coupled fluorescence; 0.16% of 340,000 active; inhibition, % at 20 µM; AID 493160, 2011; Q2TB90;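 active means inhibition above about 35% when tested at 20 µM, limit read from the data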;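 further: plate controls were DMSO wells with enzyme for no effect and DMSO wells lacking enzyme for full effect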
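Incubation: 90 min at room temperature in dark / Material: recombinant HKDC1 (HK5) hexokinase enzyme, produced in-house / Quantity: enzyme 5 µg/mL final / Compound: one dose of 20 µM, 1% DMSO / Reagent: glucose and ATP substrates / Buffer or medium: Tris pH 8.0 buffer with MgCl2, Tween-20, BSA, BME / Technique: resorufin fluorescence at 613 nm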
PfG6PD inh – PfG6PD enzyme inhibitors, primary screen, biochemical, fluorescence intensity, uHTS. glucose-6-phosphate dehydrogenase-6-phosphogluconolactonase (Plasmodium falciparum 3D7). PfGluPho enzyme, NADPH resazurin-diaphorase fluorescence. inhibition, % at 20 µM. 0.78% of 350,000 active. AID 504690, 2011;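 active means inhibition reaching at least a set limit at 20 µM in the primary screen, cut at about 59% in these data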;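 further: 0% = DMSO wells with substrate and 100% = DMSO wells lacking glucose-6-phosphate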
Diaph inh CS – diaphorase inhibitors and chemical oxidizers, primary screen, counter-screen for diaphorase-coupled primary assays, biochemical, uHTS, resorufin fluorescence; diaphorase resazurin-to-resorufin fluorescence, NADH, 16 min; bacterial (C. kluyveri) enzyme, not human; inhibition, % at 20 µM; 0.69% of 190,000 active; AID 1217, 2008;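 active means primary screen inhibition at 20 µM above a set limit, cut at about 50% in these data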;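 further: plate controls were DMSO with full reaction for no effect and wells lacking NADH for full effect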
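Assay system: diaphorase enzyme from Clostridium kluyveri; Input: enzyme working solution with 0.14 U/mL diaphorase; Timing: 16 min at room temperature; Technique: resorufin fluorescence, excitation 544 nm, emission 590 nm; Benchmarks: positive control minus NADH, DMSO neutral control.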
PfG6PD confirm – PfG6PD inhibitors, hit retest, confirmation, biochemical, fluorescence intensity, single concentration | shares compounds with PfG6PD inh | 34% of 2,400 active | AID 504753, 2011 | recombinant PfGluPho, NADPH-diaphorase-resazurin fluorescence | inhibition, % at 20 µM;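 active means inhibition of at least 50% at 20 µM in any single replicate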;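 further: 0% = DMSO with substrate and 100% = DMSO lacking glucose-6-phosphate substrate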
Diaph ctr 10uM – diaphorase inhibitors and chemical oxidizers, confirmation, counter-screen for P. falciparum G6PD inhibitor project, biochemical, fluorescence intensity, 10 µM NADPH; shares compounds with PfG6PD inh; diaphorase-coupled resazurin reduction, NADPH 10 uM; inhibition, % at 20 µM; 39% of 820 active;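 active means average inhibition reaching 50% or more with the compound at 20 µM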;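 further: resorufin red fluorescence formed as diaphorase reduces resazurin using NADPH; 0% = DMSO with enzyme and 100% = DMSO without enzyme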
Diaph ctr 30uM – diaphorase inhibitors and chemical oxidizers, confirmation, counter-screen for P. falciparum G6PD inhibitor project, biochemical, fluorescence intensity, 30 µM NADPH. shares compounds with PfG6PD inh. Diaphorase/resazurin coupled assay, resorufin fluorescence. inhibition, % at 20 µM. 29% of 820 active;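 active means inhibition averaging 50% or more, tested at 20 µM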;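 further: 0% = DMSO with enzyme and 100% = DMSO wells lacking diaphorase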
* marks the source's active call; other numbers are inactive results; nt = not tested or not shown. Shown are actives, neighbours in structure and some others; about 1.3% of the full set was active somewhere.

SMILES	G6PDH CS	Diaphorase act	HKDC1 inhibitor	PfG6PD inh	Diaph inh CS	PfG6PD confirm	others
COC(=O)c1c(C)n(-c2ccccc2)c2ccc(O)cc12	5	0.8	20	63*	23	28
Cc1ccc2[nH]c(=O)c(C(c3nnnn3Cc3ccccc3)N3CCc4ccccc43)cc2c1 (stereo not drawn)	30	0.5	14	30	47	nt
COC1OC2COC(c3ccccc3)OC2C2OC(c3ccccc3)OC12 (stereo not drawn)	nt	nt	nt	-1	nt	nt
CCN(C(=S)NC(=O)C1CC1)c1ccccc1	nt	nt	-2	8	nt	nt
Cc1ccc2oc(=O)c3cnn(CC(=O)N4CCCCC4C)c3c2c1 (stereo not drawn)	6	0.9	-12	-30	13	nt
COc1cc(N=Cc2c(CO)cnc(C)c2O)cc(OC)c1OC	nt	nt	1	63*	nt	68*	Diaph ctr 10uM=-25;Diaph ctr 30uM=-17
O=C(Nc1nc2c(s1)CCCC2)c1ccc2ncsc2c1	2	0.8	1	65*	21	9
COc1cccc(NC(=O)c2ccc3c(c2)N(C)CCS3)c1	nt	nt	-1	94*	nt	27
CC1Cc2c([nH]c3ccccc23)C(=O)N1 (stereo not drawn)	nt	nt	-4	6	nt	nt
Cc1cccc([N+](=O)[O-])c1NC(=O)CSc1nnc2ccccn12	nt	nt	-6	18	nt	nt
Cc1ccc2c(c1)c1ccc3c(c1n2C)C(=O)C=CC3=O	nt	nt	2	66*	nt	46
Cc1nc2cc(C)c(C)cc2s1	4	1	15	-12	3	nt
CCCOc1cc(NCc2ccccc2)c2ncn(C(C)C)c2c1	nt	nt	14	77*	nt	33
CN(C(=O)c1sc2nc(N3CCCC3)c3c(c2c1N)CC(C)(C)OC3)c1ccccc1	nt	nt	3	66*	nt	-3
c1nc(SSc2ncnc3nc[nH]c23)c2[nH]cnc2n1	nt	nt	-2	118*	nt	108*	Diaph ctr 10uM=-21;Diaph ctr 30uM=-15
C=CCN1C(=O)c2ccc(C(=O)N3CCN(S(=O)(=O)c4cccc(Cl)c4)CC3)cc2C1=O	nt	nt	-4	5	nt	nt
